ChEMBL document CHEMBL4190374, “Structure-Function Evaluation of Imidazopyridine Derivatives Selective for δ-Subunit-Containing γ-Aminobutyric Acid Type A (GABAA) Receptors” (J Med Chem, 2018)
Calls of active or inactive are those of the source. The calls are words filed in the database; no cut-off is given here.

Columns and labels:
[1] = target: Gamma-aminobutyric acid receptor subunit alpha-6/beta-3/gamma-2 (Rattus norvegicus, UniProt P18508+P30191+P63079); assay: Displacement of [3H]EBOB from rat GABA-A receptor alpha6beta3gamma2 expressed in HEK293 cell membranes after 90 mins by liquid scintillation counting analysis
Gamma-aminobutyric acid receptor subunit alpha-6/beta-3/gamma-2, sequence (P18508 whole entry): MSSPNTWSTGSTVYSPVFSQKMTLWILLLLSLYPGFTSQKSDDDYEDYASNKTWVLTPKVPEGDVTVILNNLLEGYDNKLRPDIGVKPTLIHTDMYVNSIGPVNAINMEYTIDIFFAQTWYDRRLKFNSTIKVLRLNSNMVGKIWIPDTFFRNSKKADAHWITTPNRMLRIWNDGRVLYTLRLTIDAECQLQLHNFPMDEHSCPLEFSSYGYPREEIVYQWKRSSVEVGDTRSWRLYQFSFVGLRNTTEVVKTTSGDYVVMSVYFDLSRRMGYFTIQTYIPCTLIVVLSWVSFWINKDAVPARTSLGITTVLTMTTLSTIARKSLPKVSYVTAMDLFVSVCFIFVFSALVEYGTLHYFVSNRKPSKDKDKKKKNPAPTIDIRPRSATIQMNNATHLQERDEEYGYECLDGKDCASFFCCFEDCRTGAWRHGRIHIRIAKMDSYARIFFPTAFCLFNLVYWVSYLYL
Gamma-aminobutyric acid receptor subunit alpha-6/beta-3/gamma-2, sequence (P30191 whole entry): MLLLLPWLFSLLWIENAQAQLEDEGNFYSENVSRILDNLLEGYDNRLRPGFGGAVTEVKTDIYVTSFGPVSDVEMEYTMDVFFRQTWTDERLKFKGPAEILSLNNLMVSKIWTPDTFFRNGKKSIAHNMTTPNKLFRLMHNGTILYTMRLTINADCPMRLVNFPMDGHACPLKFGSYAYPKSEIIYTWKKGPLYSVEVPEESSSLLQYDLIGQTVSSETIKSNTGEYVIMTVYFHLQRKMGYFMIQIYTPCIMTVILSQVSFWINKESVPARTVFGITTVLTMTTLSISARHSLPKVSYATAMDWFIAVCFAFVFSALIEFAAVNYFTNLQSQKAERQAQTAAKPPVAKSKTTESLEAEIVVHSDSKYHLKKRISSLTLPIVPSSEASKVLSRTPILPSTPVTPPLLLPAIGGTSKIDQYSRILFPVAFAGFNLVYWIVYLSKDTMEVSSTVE
Gamma-aminobutyric acid receptor subunit alpha-6/beta-3/gamma-2, sequence (P63079 whole entry): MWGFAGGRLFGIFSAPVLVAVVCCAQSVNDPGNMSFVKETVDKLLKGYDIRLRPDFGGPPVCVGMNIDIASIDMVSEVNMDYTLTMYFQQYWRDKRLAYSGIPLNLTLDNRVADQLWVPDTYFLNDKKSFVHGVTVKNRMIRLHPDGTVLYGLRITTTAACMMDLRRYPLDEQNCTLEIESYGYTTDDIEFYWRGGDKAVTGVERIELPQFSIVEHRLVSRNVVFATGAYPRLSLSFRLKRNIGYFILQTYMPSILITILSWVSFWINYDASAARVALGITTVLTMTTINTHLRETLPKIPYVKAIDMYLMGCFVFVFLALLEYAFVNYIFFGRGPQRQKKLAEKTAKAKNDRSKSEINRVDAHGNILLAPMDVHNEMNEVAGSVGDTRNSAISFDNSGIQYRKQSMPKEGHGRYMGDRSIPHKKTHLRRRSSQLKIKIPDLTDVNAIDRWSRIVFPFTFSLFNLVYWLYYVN
Procedure, shortened: (§1)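 Crude membranes from HEK 293 cells transiently Ca-phosphate-transfected with rat subunit cDNAs, harvested at 48 h. Membranes (150-200 µg protein) incubated with 3 nM [3H]EBOB in 50 mM Tris/citrate pH 7.3 plus 0.2 M NaCl. Compound up to 10 µM, final DMSO 0.1%, no GABA, 90 min at 21 °C. Bound radioligand collected by GF/C filtration and counted by scintillation.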

[2] = target: Gamma-aminobutyric acid receptor subunit alpha-6/beta-3/delta (Rattus norvegicus, UniProt P18506+P30191+P63079); assay: Displacement of [3H]EBOB from rat GABA-A receptor alpha6beta3delta expressed in HEK293 cell membranes after 90 mins by liquid scintillation counting analysis; procedure, shortened: as §1
Gamma-aminobutyric acid receptor subunit alpha-6/beta-3/delta, sequence (P18506 whole entry): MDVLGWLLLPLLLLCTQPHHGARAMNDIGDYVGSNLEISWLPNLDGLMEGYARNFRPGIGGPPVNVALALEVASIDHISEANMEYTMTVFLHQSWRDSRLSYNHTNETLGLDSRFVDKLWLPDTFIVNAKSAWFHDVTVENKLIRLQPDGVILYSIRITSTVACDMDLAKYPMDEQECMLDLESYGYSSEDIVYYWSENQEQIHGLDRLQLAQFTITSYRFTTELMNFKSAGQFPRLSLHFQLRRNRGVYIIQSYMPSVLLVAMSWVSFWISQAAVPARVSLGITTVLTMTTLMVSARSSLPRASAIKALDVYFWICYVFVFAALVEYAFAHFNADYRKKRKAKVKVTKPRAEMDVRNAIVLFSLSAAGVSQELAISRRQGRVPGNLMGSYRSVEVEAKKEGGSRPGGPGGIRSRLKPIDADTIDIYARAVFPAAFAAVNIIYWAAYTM
Gamma-aminobutyric acid receptor subunit alpha-6/beta-3/delta, sequence (P30191 whole entry): as the sequence (P30191 whole entry) above
Gamma-aminobutyric acid receptor subunit alpha-6/beta-3/delta, sequence (P63079 whole entry): as the sequence (P63079 whole entry) above

[3] = target: T1, Gamma-aminobutyric acid receptor subunit alpha-6/beta-3/gamma-2 (Rattus norvegicus) (UniProt P18508+P30191+P63079); assay: Displacement of [3H]EBOB from rat GABA-A receptor alpha6beta3gamma2 expressed in HEK293 cell membranes up to 10 uM after 90 mins by liquid scintillation counting analysis relative to control; procedure, shortened: as §1
[4] = target: T2, Gamma-aminobutyric acid receptor subunit alpha-6/beta-3/delta (Rattus norvegicus) (UniProt P18506+P30191+P63079); assay: Displacement of [3H]EBOB from rat GABA-A receptor alpha6beta3delta expressed in HEK293 cell membranes up to 10 uM after 90 mins by liquid scintillation counting analysis relative to control; procedure, shortened: as §1
[5] = target: T3, Gamma-aminobutyric acid receptor subunit alpha-6/beta-3 (Rattus norvegicus) (UniProt P30191+P63079); assay: Displacement of [3H]EBOB from rat GABA-A receptor alpha6beta3 expressed in HEK293 cell membranes up to 10 uM after 90 mins by liquid scintillation counting analysis relative to control; procedure, shortened: as §1
[6] = target: Gamma-aminobutyric acid receptor subunit alpha-6/beta-3 (Rattus norvegicus, UniProt P30191+P63079); assay: Displacement of [3H]EBOB from rat GABA-A receptor alpha6beta3 expressed in HEK293 cell membranes after 90 mins by liquid scintillation counting analysis; procedure, shortened: as §1
Gamma-aminobutyric acid receptor subunit alpha-6/beta-3, sequence (P30191 whole entry): as the sequence (P30191 whole entry) above
Gamma-aminobutyric acid receptor subunit alpha-6/beta-3, sequence (P63079 whole entry): as the sequence (P63079 whole entry) above

[7] = target: T2, Gamma-aminobutyric acid receptor subunit alpha-6/beta-3/delta (Rattus norvegicus); assay: Displacement of [3H]EBOB from rat GABA-A receptor alpha6beta3delta expressed in HEK293 cell membranes at 10 uM after 90 mins by liquid scintillation counting analysis relative to control; procedure, shortened: as §1
[8] = target: T1, Gamma-aminobutyric acid receptor subunit alpha-6/beta-3/gamma-2 (Rattus norvegicus); assay: Displacement of [3H]EBOB from rat GABA-A receptor alpha6beta3gamma2 expressed in HEK293 cell membranes at 10 uM after 90 mins by liquid scintillation counting analysis relative to control; procedure, shortened: as §1
[9] = target: T3, Gamma-aminobutyric acid receptor subunit alpha-6/beta-3 (Rattus norvegicus); assay: Displacement of [3H]EBOB from rat GABA-A receptor alpha6beta3 expressed in HEK293 cell membranes at 10 uM after 90 mins by liquid scintillation counting analysis relative to control; procedure, shortened: as §1

How did the IC50 [1] turn out when `O=C(Nc1c(-c2cccs2)nc2c(Br)cc(Br)cn12)c1ccc(F)cc1` was run?
Its IC50 is 3390 nM.

What about the IC50 [2] of the same compound?
The IC50 was 1200 nM.

And the Imax [3]?
Its Imax is 103%.

What about the Imax [4] of the same compound?
Its Imax is 87%.

And the Imax [5]?
The Imax was 91%.

And the IC50 [6]?
Its IC50 is 3060 nM.

`CCCCOc1ccc(C(=O)Nc2c(-c3cccs3)nc3c(Br)cc(Br)cn23)cc1` was tested. Which IC50 [1] did it give?
Its IC50 is 5510 nM.

What about the IC50 [2] of the same compound?
Its IC50 is 860 nM.

And the Imax [3]?
The Imax was 24%.

What about the Imax [4] of the same compound?
The Imax was 71%.

And the Imax [5]?
Its Imax is 46%.

And the IC50 [6]?
Its IC50 is 2500 nM.

For `O=C(Nc1c(-c2cccs2)nc2c(Br)cc(Br)cn12)c1ccc(OCCCF)cc1`, which IC50 [2] is on record?
Its IC50 is 1000 nM.

What about the inhibition [3] of the same compound?
Its inhibition is “inactive”.

And the Imax [4]?
Its Imax is 38%.

And the inhibition [5]?
Its inhibition is “inactive”.

What does the source list for `O=C(Nc1c(-c2cccs2)nc2c(Br)cc(Br)cn12)c1ccc(OCCF)cc1`?
Imax [7]: 37%; Imax [8]: 15%; inhibition [9]: inactive
